Screening results (PubChem)
T cell modulator = modulators of CD8 T cell-vesicle binding, primary screen, mouse 2C CD8+ T cells, flow cytometry; 2C CD8+ T cell-vesicle binding; active compounds read low; response (vesicle binding), % at 7 µM; 330,000 tested, 0.068% active;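 active means response, share of CD8 T cells binding vesicles, and their 90th percentile fluorescence all below set limits, cut at about 80% in these data, passing the limit was not always enough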;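 further: values below 100% mean blocked vesicle binding to the CD8+ T cells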
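incubation = binding step 1.5 h, 37 °C, antibody labelling 20 min, ice | test system = 2C mouse CD8+ T cells | read-out basis = percent CD8+ FL2 mean versus row control | controls = Peptide-free naked vesicles (low) and QL9 vesicles with 0.7% DMSO vehicle (high) | detection = flow cytometry of vesicle-bound cells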
ALR H2O2 inh = inhibitors of human ALR sulfhydryl oxidase, primary screen, biochemical, H2O2 detection, HRP-luminol luminescence, single point | FAD-linked sulfhydryl oxidase ALR (Homo sapiens), P55789 | purified ALR, DTT oxidation | inhibition, % (no concentration beside the values) | 290,000 tested, 3.8% active | AID 485317, 2010;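 active means mean replicate inhibition above about 79%, with every replicate also reaching it, limit read from the data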
Target sequence (P55789 whole entry, looked up): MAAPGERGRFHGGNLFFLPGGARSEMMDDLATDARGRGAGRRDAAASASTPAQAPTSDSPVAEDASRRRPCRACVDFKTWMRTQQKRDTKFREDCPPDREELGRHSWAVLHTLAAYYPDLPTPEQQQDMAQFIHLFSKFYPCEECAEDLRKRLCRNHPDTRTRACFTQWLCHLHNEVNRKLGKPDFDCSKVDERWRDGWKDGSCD
N-glyco inh = increase of ERlucT glycosylation luciferase signal, primary screen, N-linked glycosylation inhibitor project, D54 ERlucT cells, luminescence, set 2; D54 ERlucT glycosylation luciferase reporter, 24 h; percent of 100 nM tunicamycin response; reporter increase, % at 12.5 µM; 360,000 tested, 0.23% active; AID 588692, 2011;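 active means mean luciferase reporter signal, scaled so untreated is 0 and the glycosylation-blocking control 100, at or above a set limit in every replicate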;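 further: luciferase carries N-glycosylation sites so blocking glycosylation raises the light; 0% = median of neutral control wells and 100% = median of 100 nM tunicamycin wells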
An asterisk follows results filed as active; i = inactive; / = no result shown. Shown is part of a subset that was picked to be rich in hits.

SMILES	T cell modulator	ALR H2O2 inh	N-glyco inh
COc1cc(COc2ccc(-c3nnco3)cc2)ccc1OC(F)F	249	-1	-3
N#C/C(=C\c1ccc(F)c(Cl)c1)S(=O)(=O)c1ccccn1	255	1	0
C/C(=N\Nc1ccc(Cl)c(C(=O)O)c1)c1cccc([N+](=O)[O-])c1	318	98*	0
Nc1ccc(S(=O)(=O)NNC(=O)C(=O)NNc2ccccn2)cc1	231	99*	0
CCOC(=O)C(Cc1ccccc1)C(=O)Nc1cccc(C)c1 (stereo not given)	369	/	5
O=C(O)CCCn1c(O)c(C=C2N=c3ccccc3=N2)sc1=S	115	0	8
Nc1nc(SCC(=O)OCc2ccccc2)[nH]c(=O)c1NC(=O)c1ccco1	250	100*	2
O=C(/C=C/c1ccccc1)NCCS(=O)(=O)N1CCN(c2ccc(F)cc2)CC1	140	-1	-2
COc1ccc(CCNc2nc(-c3ccc(O)cc3)cs2)cc1OC	286	1	1
COc1cccc(-c2nc(CS(=O)(=O)CC(=O)NC3CC3)c(C)o2)c1	285	-8	4
Cc1ccc(N2CC(C(=O)N3CCN(Cc4ccc5c(c4)OCO5)CC3)CC2=O)cc1 (stereo not given)	i	0	-3
COc1ccc(S(=O)(=O)/N=C2/NC(=O)/C(=C\c3ccco3)S2)cc1	0	-5	0
Cc1cccc(C(=O)NC(=S)Nc2ccccc2C(=O)O)c1	202	99*	3
COCC(C)NC(=O)COCc1cc(-c2ccc3c(c2)OCO3)on1 (stereo not given)	i	6	0
Cc1ccc(C2CC(=O)C=C(NCc3ccccc3)C2)cc1 (stereo not given)	374	-1	13
COc1ccccc1/C=C/C=N/NC(=O)c1ccccn1	295	-9	-6
Cc1ccc(N2CC(C(=O)NCCN3CCOCC3)CC2=O)cc1C (stereo not given)	203	/	0
COc1ccc(NS(=O)(=O)c2cc(NC(=O)CCc3ccccc3)ccc2N2CCOCC2)cc1	/	/	-3
CNc1ccc(/C=C\CCCO)cn1	/	/	0
CCOC(=O)c1c[nH]c2c([N+](=O)[O-])cc(OC)cc2c1=O	/	/	0
CCc1noc(C)c1C(=O)Nc1nc2c(C)cccc2s1	i	/	2
COc1ccccc1N1CCN(C2CC(=O)N(c3ccc(Cl)cc3)C2=O)CC1 (stereo not given)	241	/	1
NC(=O)c1ccc(/C(N)=N/S(=O)(=O)c2cc(C(F)(F)F)cc(C(F)(F)F)c2)cc1	515	-33	0
Cn1c(SCc2ccc([N+](=O)[O-])cc2)nc2c(c1=O)SCC2	725	99*	1
Cc1ccc2c(c1)c1c(n2CC(O)CNC2CCCCC2)CCCC1 (stereo not given)	168	99*	1
SMILES	T cell modulator	ALR H2O2 inh	N-glyco inh
Cc1ccc(-c2cn3c(=O)cc(C)[nH]c3n2)cc1	305	-6	-1
CCc1ccccc1NC(=O)/C(=C/c1ccco1)c1ccccc1	243	5	0
Cc1[nH]c(C)c(C(=O)/C=C/c2ccc([N+](=O)[O-])cc2)c1C	167	51	42*
Cc1ccc(C(=O)NCCc2n[nH]c(=S)n2C)cc1	154	3	1
CCn1cnc2cc(NCc3ccc(Cl)cc3)ccc21	138	68	-4
Cc1ccc(NC(=S)NC(=O)c2cncc(Br)c2)cc1Cl	248	-4	0
Cc1cccc(-n2c(-c3csc(C)c3)n[nH]c2=S)c1	218	55	3
COc1c(C)cc(C(=O)C2CCCN(C(=O)c3ccc4[nH]ccc4c3)C2)cc1C (stereo not given)	382	1	0
CCCCCCC(=O)N/N=C/c1ccco1	824	97*	2
CN(CC1CCOCC1)C(=O)CC1C(=O)NCCN1CC1CCCCC1 (stereo not given)	157	-14	0
COc1cc(/C=N/NC(=O)c2cccc(NC(=O)c3ccccc3C)c2)ccc1O	207	95*	0
COc1ccc2c(C)cc(SCC(=O)c3ccc4c(c3)OCO4)nc2c1	239	99*	4
COc1ccc(-c2nc(CS(=O)CC(=O)NCc3ccc(Cl)cc3)c(C)o2)cc1OC (stereo not given)	877	99*	7
O=C1C2C(c3ccccc3)(C(=O)N1c1ccc(Cl)cc1)C2(c1ccccc1)c1ccccc1 (stereo not given)	201	-7	-4
CC1CCCCC1n1c(-c2cccnc2)n[nH]c1=S (stereo not given)	509	87*	-2
O=C(O[C@@H]1OC2COC(=O)c3cc(O)c(O)c(O)c3-c3c(cc(O)c(O)c3O)C(=O)O[C@@H]([C@H]1O)[C@@H]2O)c1cc(O)c(O)c(O)c1	391	99*	-1
N#C/C(=C\c1cc2ccccc2nc1N1CCOCC1)C(=O)Nc1ccc(N2CCOCC2)cc1	157	-3	-2
CCOc1cc(/C=N/Nc2nc(N3CCCC3)nc(N3CCCC3)n2)ccc1O	693	99*	2
Cc1ccccc1CSCc1ccc(C(=O)NCCCN2CCOCC2)o1	284	98*	1
CCOc1ccc(NC(=O)c2ccc3c(c2)C(=O)N(Cc2ccncc2)C3=O)cc1	/	/	3
Cc1ccc(NC(=S)Nc2ccc3[nH]c(=O)[nH]c3c2)cc1C	386	90*	-1
